Measurements from ChEMBL document CHEMBL1152902, “Synthesis, antifungal activities and 3D-QSAR study of N-(5-substituted-1,3,4-thiadiazol-2-yl)cyclopropanecarboxamides” (2009).

Experiments:
Format in all cases: functional
[1] = system: Fusarium oxysporum; experiment: Antifungal activity against Fusarium oxysporum at 500 ug/ml relative to control
Summary of the method: (§1)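 Pot culture test run as in the cited reference, with series compounds screened against five fungi: S. sclerotiorum (Lib.) de Bary, R. solani, F. oxysporum, C. cassiicola and B. cinerea. Culture plates were held at (24 ±1) °C. Commercial fungicides (dimehachlon, jinggangmycin, thiophanate methyl, chlorothalonil, pyrimethanil) served as controls under the same conditions.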

[2] = system: Sclerotinia sclerotiorum; experiment: Antifungal activity against Sclerotinia sclerotiorum (Lib.) de Bary at 500 ug/ml relative to control; summary of the method: as §1
[3] = system: Rhizoctonia solani; experiment: Antifungal activity against Rhizoctonia solani at 500 ug/ml relative to control; summary of the method: as §1
[4] = system: Corynespora cassiicola; experiment: Antifungal activity against Corynespora cassiicola at 500 ug/ml relative to control; summary of the method: as §1
[5] = system: Botrytis cinerea; experiment: Antifungal activity against Botrytis cinerea at 500 ug/ml relative to control; summary of the method: as §1

| SMILES | inhibition at 500 µg/mL [1] [%] | inhibition at 500 µg/mL [2] [%] | inhibition at 500 µg/mL [3] [%] | inhibition at 500 µg/mL [4] [%] | inhibition at 500 µg/mL [5] [%] |
| --- | --- | --- | --- | --- | --- |
| COC(=O)NC(=S)Nc1ccccc1NC(=S)NC(=O)OC [THIOPHANATE METHYL] | 97 | – | – | – | – |
| O=C(Nc1nnc(-c2ccccc2Cl)s1)C1CC1 | 91 | 25.5 | 44 | 21.4 | 35.1 |
| O=C1CCC(=O)N1c1cc(Cl)cc(Cl)c1 [DIMETHACHLON] | – | 96.7 | – | – | – |
| CCCc1nnc(NC(=O)C2CC2)s1 | 1 | 40 | 35 | 46.6 | 57.9 |
| Cc1nnc(NC(=O)C2CC2)s1 | 84 | 23 | 5 | 52.4 | 67.5 |
| Cc1ccccc1-c1nnc(NC(=O)C2CC2)s1 | 21 | 37.5 | 36 | 50.8 | 75.1 |
| COc1ccc(-c2nnc(NC(=O)C3CC3)s2)cc1 | 12 | 33 | -9 | 33.3 | 79.4 |
| O=C(Nc1nnc(-c2ccc([N+](=O)[O-])cc2)s1)C1CC1 | 13 | 43.1 | 16 | 18.6 | 30.3 |
| CCc1nnc(NC(=O)C2CC2)s1 | 10 | 51.7 | 23 | 49.7 | 32.1 |
| Cc1cc(C)nc(Nc2ccccc2)n1 [PYRIMETHANIL] | – | – | – | – | 99.2 |
| CC(C)c1nnc(NC(=O)C2CC2)s1 | 20 | 47.7 | 11 | 29.3 | 42 |
| O=C(Nc1nnc(-c2ccc(Cl)cc2)s1)C1CC1 | 28 | 23.9 | 62 | 19.7 | 13.5 |
| CCCCc1nnc(NC(=O)C2CC2)s1 | 2 | 10.3 | 44 | 21.9 | 26 |
| O=C(Nc1nnc(-c2ccccc2F)s1)C1CC1 | 84 | 23 | 5 | 68.3 | 67.5 |
| Cc1cccc(-c2nnc(NC(=O)C3CC3)s2)c1 | 11 | 20 | 39 | 8.38 | 90.7 |
| N#Cc1c(Cl)c(Cl)c(Cl)c(C#N)c1Cl [CHLOROTHALONIL] | – | – | – | 86.4 | – |
| O=C(Nc1nnc(-c2ccccc2)s1)C1CC1 | 16 | 24 | 9 | 17.4 | 80.5 |
| O=C(Nc1nncs1)C1CC1 | 17 | 24 | 37 | 22.5 | 83.7 |
| O=C(Nc1nnc(C2CC2)s1)C1CC1 | 37 | 26.7 | 21 | 13.3 | 66.6 |
